Reference: publication PMC8462008 (Bioorganic & medicinal chemistry, 2021)
Entries after “also recorded” stand apart in the source; their conditions may differ.

What was measured:
[1] = system: IRF3; test: IRF3 luciferase reporter assay in RSV-infected A549 cells; format: cell-based, human; settings: 10 μM
How it was run: (§1)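 A549 cells transfected in triplicate (FuGene 6) with luciferase plasmids carrying NF-κB binding sites (NF-κB-Luc) or the IRF-3 site (PRDIII-I-Luc, IRF-3-Luc). At 20 h post-transfection, cells were infected with RSV long strain, either MOI 1 with 2 h adsorption then virus removed and 10 μM test compound for 15 h, or MOI 5 with 4 h treatment. Cells were lysed for luciferase. Run at least twice; means ± SE.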

[2] = system: NF-κB; test: NF-κB luciferase reporter assay in RSV-infected A549 cells; format: cell-based, human; settings: 10 μM
How it was run: as §1

[3] = system: RSV-induced cytokines/chemokines; test: RSV-induced cytokine/chemokine induction in SAECs; format: cell-based, human; settings: 10 μM, 4 h posttreatment, RSV MOI 5, SAECs supernatant
How it was run: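 Primary human small airway epithelial cells from normal distal lung were infected with RSV long strain at MOI 5. Virus was removed at 2 h and cells were treated with 10 μM test compound. Supernatants were collected at 4 h post-treatment and assayed with a multiplex human cytokine/chemokine bead kit (Bio-Plex) per kit instructions. Run at least twice; means ± SE.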

[4] = system: RSV; test: RSV genome copies in infected A549 cells by RT-qPCR; format: cell-based, respiratory syncytial virus (RSV long strain); settings: 10 μM, RSV MOI 1, A549
How it was run: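 RSV long strain was grown in HEp-2 cells at 37 °C and purified on a sucrose gradient. A549 cells were infected at MOI 1, then treated with 10 μM test compound for 6, 15 or 24 h. Intracellular RSV genome copies were quantified by RT-qPCR at each time point after treatment.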

[5] = system: RSV viral proteins (P, M, N, F); test: RSV viral protein expression in A549 cells by western blot; format: cell-based, respiratory syncytial virus (RSV long strain); settings: 10 μM; for RSV protein expression: 4 h, RSV MOI 5, A549, versus control cells; for expression of viral P, M, N and F proteins: 15 h posttreatment, RSV MOI 1, A549
How it was run: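 A549 cells were infected with RSV long strain, either MOI 1 then 10 μM test compound for 15 h, or MOI 5 then 10 μM for 4 h. Total lysates were resolved by SDS-PAGE and transferred to PVDF. Membranes were blocked in 5% milk/TBS-Tween 20 and probed with biotin-conjugated polyclonal goat anti-RSV or anti-F antibody; β-actin was the loading control.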

[6] = system: IRF3; test: RSV-induced IRF3 phosphorylation and nuclear translocation in A549 cells; format: cell-based, human; settings: 10 μM; for IRF-3 total protein level in the cell: cell lysates at 4 h or 15 h of infection
How it was run: (§2)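 A549 cells, mock or RSV-infected, were treated with 10 μM test compound, either MOI 5 for 4 h or MOI 1 for 15 h. Nuclear extracts were blotted for IRF-3, phospho-IRF3 Ser396, p65, and phospho-p65 Ser276 and Ser536. Total IRF-3 and p65 were measured in whole-cell lysates at 4 h and 15 h. Blots used SDS-PAGE, PVDF and 5% milk block; β-actin was the loading control.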

[7] = system: p65; test: RSV-induced p65 phosphorylation and nuclear translocation in A549 cells; format: cell-based, human; settings: 10 μM; for p65 total protein level in the cell: cell lysates at 4 h or 15 h of infection
How it was run: as §2

[8] = system: IRF-3; test: Poly I:C-activated IRF-3 luciferase reporter in HEK-293 cells; format: cell-based, human; settings: 4 h post-treatment
How it was run: (§3)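 HEK-293 cells were transiently transfected with IRF-3 (Poly I:C line) or NF-κB (Poly I:C and TNF-α lines) luciferase reporter plasmids. At 15 h post-transfection, cells were stimulated by transfection with Poly I:C or by 10 ng/ml TNF-α and treated with test compound. Luciferase activity was read at 4 h post-treatment. Run at least twice; means ± SE.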

[9] = system: NF-κB; test: Poly I:C-induced NF-κB luciferase reporter in HEK-293 cells; format: cell-based, human; settings: 4 h post-treatment
How it was run: as §3

[10] = system: NF-κB; test: TNF-α-induced NF-κB luciferase reporter in HEK-293 cells; format: cell-based, human; settings: 10 ng/ml TNF-α, 4 h post-treatment
How it was run: as §3

[11] = system: A549 cells; test: LDH release cytotoxicity assay; format: cell-based, human; settings: 10 μM, 15 h
How it was run: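 A549 cells were seeded at 1.5 × 10^4 cells/well for 24 h. The whole medium was then replaced with fresh medium containing 10 μM test compound and 2% FBS; DMSO served as vehicle control. At 15 h, cells were harvested for luminescent LDH-release assay (LDH-Glo kit). Three biological replicates.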

[12] = 4 h posttreatment, RSV MOI 5, A549
[13] = 15 h posttreatment, RSV MOI 1, A549
[14] = 4 h posttreatment, RSV MOI 5, nuclear extracts
[15] = 15 h posttreatment, RSV MOI 1, nuclear extracts

SMILES | RSV-induced IRF3 activation (luciferase reporter) [1, 12] | RSV-induced IRF3 activation (luciferase reporter) [1, 13] | RSV-induced NF-κB activation (luciferase reporter) [2, 12] | RSV-induced NF-κB activation (luciferase reporter) [2, 13] | RSV-induced IL-6 [3] | RSV-induced MIP-1α [3] | RSV-induced TNF-α [3] | viral genome copies ([4]; 15 h posttreatment) | viral genome copies ([4]; 24 h posttreatment) | also measured
CCCNc1ccc(NC(=O)c2cc(Cl)ccc2O)c(Cl)c1 [Compound 11] | significantly inhibited | dramatically suppressed | significantly inhibited | dramatically suppressed | – | – | – | – | – | RSV-induced MIP-1β [3]: capable to inhibit
CC(C)Nc1ccc(NC(=O)c2cc(Cl)ccc2O)c(Cl)c1 [Compound 12] | significantly inhibited | dramatically suppressed | significantly inhibited | dramatically suppressed | no suppression | no suppression | no suppression | – | – | –
CC1(Nc2ccc(NC(=O)c3cc(Cl)ccc3O)c(Cl)c2)CCCCC1 [Compound 15, 5-Chloro-N-(2-chloro-4-((1-methylcyclohexyl)amino)phenyl)-2-hydroxybenzamide] | significantly inhibited | suppressed | significantly inhibited | no effect; also recorded: failed to inhibit | could inhibit | – | able to inhibit | significantly decreased | significantly decreased | RSV-induced MIP-1β [3]: capable to inhibit; RSV-induced cytokines/chemokines (all tested immune mediators) [3]: inhibited the induction of all tested immune mediators; RSV protein expression [5]: comparable; expression of viral P, M, N and F proteins [5]: decreased; nuclear translocation of IRF3 ([6]; 4 h posttreatment, RSV MOI 5): significantly decreased; RSV-induced IRF3 phosphorylation at Ser396 [6, 14]: significantly decreased; nuclear translocation of IRF3 ([6]; 15 h posttreatment, RSV MOI 1): significantly decreased; RSV-induced IRF3 phosphorylation at Ser396 [6, 15]: significantly decreased; IRF-3 total protein level in the cell [6]: undetectable or minimal impact; RSV-induced p65 Ser276 phosphorylation ([7]; 4 h posttreatment, RSV MOI 5): not affected; RSV-induced p65 Ser536 phosphorylation ([7]; 4 h posttreatment, RSV MOI 5): suppressed; nuclear translocation of p65 ([7]; 4 h posttreatment, RSV MOI 5): suppressed; RSV-induced p65 Ser276 phosphorylation ([7]; 15 h posttreatment, RSV MOI 1): no effect; RSV-induced p65 Ser536 phosphorylation ([7]; 15 h posttreatment, RSV MOI 1): impaired; nuclear translocation of p65 ([7]; 15 h posttreatment, RSV MOI 1): decreased; p65 total protein level in the cell [7]: undetectable or minimal impact; Poly I:C-activated IRF-3 (luciferase reporter) [8]: suppressed; Poly I:C-induced NF-κB activation (luciferase reporter) [9]: only impacted by compound 22, not 15; TNF-α-activated NF-κB (luciferase reporter) [10]: not impacted
O=C(Nc1ccc(NCc2cccnc2)cc1Cl)c1cc(Cl)ccc1O [Compound 19, 5-Chloro-N-(2-chloro-4-((pyridin-3-ylmethyl)amino)phenyl)-2-hydroxybenzamide] | no suppression | no effect | no suppression | no effect | – | – | – | – | – | RSV-induced cytokines/chemokines (all tested immune mediators) [3]: did not show any inhibitory effect
O=C(Nc1ccc(NCc2ccco2)cc1Cl)c1cc(Cl)ccc1O [Compound 22, 5-Chloro-N-(2-chloro-4-((furan-2-ylmethyl)amino)phenyl)-2-hydroxybenzamide] | significantly inhibited | dramatically suppressed | significantly inhibited | dramatically suppressed | no suppression; also recorded: enhanced | no suppression | no suppression | significantly decreased | significantly decreased | RSV protein expression [5]: comparable; expression of viral P, M, N and F proteins [5]: decreased; nuclear translocation of IRF3 ([6]; 4 h posttreatment, RSV MOI 5): significantly decreased; RSV-induced IRF3 phosphorylation at Ser396 [6, 14]: significantly decreased; nuclear translocation of IRF3 ([6]; 15 h posttreatment, RSV MOI 1): significantly decreased; RSV-induced IRF3 phosphorylation at Ser396 [6, 15]: significantly decreased; IRF-3 total protein level in the cell [6]: undetectable or minimal impact; RSV-induced p65 Ser276 phosphorylation ([7]; 4 h posttreatment, RSV MOI 5): not affected; RSV-induced p65 Ser536 phosphorylation ([7]; 4 h posttreatment, RSV MOI 5): suppressed; nuclear translocation of p65 ([7]; 4 h posttreatment, RSV MOI 5): suppressed; RSV-induced p65 Ser276 phosphorylation ([7]; 15 h posttreatment, RSV MOI 1): robustly suppressed; RSV-induced p65 Ser536 phosphorylation ([7]; 15 h posttreatment, RSV MOI 1): robustly suppressed; nuclear translocation of p65 ([7]; 15 h posttreatment, RSV MOI 1): robustly suppressed; p65 total protein level in the cell [7]: undetectable or minimal impact; Poly I:C-activated IRF-3 (luciferase reporter) [8]: suppressed; Poly I:C-induced NF-κB activation (luciferase reporter) [9]: impacted
CCCN(CCC)c1ccc(NC(=O)c2cc(Cl)ccc2O)c(Cl)c1 [Compound 26] | significantly inhibited | dramatically suppressed | significantly inhibited | dramatically suppressed | – | – | able to inhibit | – | – | –
O=C(Nc1ccc(N2CCOCC2)cc1Cl)c1cc(Cl)ccc1O [Compound 28, 5-Chloro-N-(2-chloro-4-morpholinophenyl)-2-hydroxybenzamide] | significantly inhibited | dramatically suppressed | significantly inhibited | dramatically suppressed | no suppression | no suppression | no suppression | – | – | –
CS(=O)(=O)CCCn1c(Cn2c(=O)n(CC(F)(F)F)c3ccncc32)cc2cc(Cl)ccc21 [JNJ-53718678, reference compound] | – | – | – | – | – | – | – | did not affect | slightly decreased | –
O=C(Nc1ccc([N+](=O)[O-])cc1Cl)c1cc(Cl)ccc1O [Niclosamide] | – | – | – | – | – | – | – | – | – | cell death [11]: about 24%
